Columns and labels:
Mus musculus [1] = organism: Mus musculus; test: Hypoglycemic activity causing more than a 20% blood glucose decrease in fasting mice; type: functional
In short: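 Male ICR-CD1 mice, 5 weeks old, 18 h fasted, groups of five. Oral dosing as a suspension in 0.5% (carboxymethyl)cellulose–0.14 M NaCl, 1 mL/kg; vehicle control run in parallel. Carotid blood taken at 1 h; glucose by glucose-oxidase-peroxidase. Student's t test (p < 0.05). Value is the lowest dose giving >20% glucose decrease.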

Mus musculus [2] = test: Percent decrease in blood glucose level, after peroral administration of 100 mg/kg of compound in mice; Inactive; type: functional; conditions: route oral

O=C(N[C@H](Cc1ccccc1)C(=O)O)C1CCCCC1
Minimum effective hypoglycemic dose (Mus musculus [1]): 100 mg/kg

CC(C)[C@H]1CC[C@H](C(=O)N[C@@H](Cc2ccccc2)C(=O)O)CC1 [(S)-NATEGLINIDE]
Minimum effective hypoglycemic dose (Mus musculus [1]): 100 mg/kg

CC(C)[C@H]1CC[C@H](C(=O)N[C@@H](Cc2ccccc2)C(N)=O)CC1
Hypoglycemic activity (Mus musculus [2]): <20%

C[C@H]1CC[C@H](C(=O)N[C@H](Cc2ccccc2)C(=O)O)CC1
Minimum effective hypoglycemic dose (Mus musculus [1]): 25 mg/kg

CC(C)c1ccc(C(=O)N[C@H](Cc2ccccc2)C(=O)O)cc1
Minimum effective hypoglycemic dose (Mus musculus [1]): 25 mg/kg

CCCC[C@H]1CC[C@H](C(=O)N[C@H](Cc2ccccc2)C(=O)O)CC1
Minimum effective hypoglycemic dose (Mus musculus [1]): 25 mg/kg

CC(C)[C@H]1CC[C@H](C(=O)N[C@@H](Cc2ccccc2)C(=O)OCc2ccccc2)CC1
Minimum effective hypoglycemic dose (Mus musculus [1]): 25 mg/kg

CC(C)(C)[C@H]1CC[C@H](C(=O)N[C@H](Cc2ccccc2)C(=O)O)CC1
Minimum effective hypoglycemic dose (Mus musculus [1]): 6.3 mg/kg

O=C(O)[C@@H](Cc1ccccc1)NC(=O)[C@H]1CC[C@H](c2ccccc2)CC1
Hypoglycemic activity (Mus musculus [2]): <20%

CC(C)[C@H]1CC[C@H](C(=O)N[C@H](Cc2ccccc2)C(=O)O)CC1 [NATEGLINIDE]
Minimum effective hypoglycemic dose (Mus musculus [1]): 1.6 mg/kg

O=C(N[C@H](Cc1ccccc1)C(=O)O)C1CCc2ccccc2C1 (stereo partly drawn)
Hypoglycemic activity (Mus musculus [2]): <20%

CC(C)N(C(=O)[C@H](Cc1ccccc1)NC(=O)[C@H]1CC[C@H](C(C)C)CC1)C(C)C
Minimum effective hypoglycemic dose (Mus musculus [1]): 100 mg/kg

CCCCC[C@H]1CC[C@H](C(=O)N[C@H](Cc2ccccc2)C(=O)O)CC1
Hypoglycemic activity (Mus musculus [2]): <20%

CC(C)[C@H]1CC[C@H](C(=O)NCCc2ccccc2)CC1
Hypoglycemic activity (Mus musculus [2]): <20%

CC(C)[C@H]1CC[C@@H](C(=O)N[C@H](Cc2ccccc2)C(=O)O)CC1
Hypoglycemic activity (Mus musculus [2]): <20%

O=C(N[C@H](Cc1ccccc1)C(=O)O)C1CC2CCC1C2 (stereo partly drawn)
Hypoglycemic activity (Mus musculus [2]): <20%

O=C(N[C@H](Cc1ccccc1)C(=O)O)C1CCCC1
Minimum effective hypoglycemic dose (Mus musculus [1]): 50 mg/kg

COC(=O)[C@H](Cc1ccccc1)NC(=O)[C@H]1CC[C@H](C(C)C)CC1
Minimum effective hypoglycemic dose (Mus musculus [1]): 3.1 mg/kg

CCC[C@H]1CC[C@H](C(=O)N[C@H](Cc2ccccc2)C(=O)O)CC1
Minimum effective hypoglycemic dose (Mus musculus [1]): 25 mg/kg

CC[C@H]1CC[C@H](C(=O)N[C@H](Cc2ccccc2)C(=O)O)CC1
Minimum effective hypoglycemic dose (Mus musculus [1]): 25 mg/kg

O=C(N[C@H](Cc1ccccc1)C(=O)O)C1CCCCCC1
Hypoglycemic activity (Mus musculus [2]): <20%

CCCCNC(=O)NS(=O)(=O)c1ccc(C)cc1 [TOLBUTAMIDE]
Minimum effective hypoglycemic dose (Mus musculus [1]): 25 mg/kg

C=C(C)[C@@H]1CC=C(C(=O)N[C@H](Cc2ccccc2)C(=O)O)CC1
Minimum effective hypoglycemic dose (Mus musculus [1]): 25 mg/kg
